ChEMBL document CHEMBL1124822, “(8 beta)-6-methylergoline amide derivatives as serotonin antagonists: N1-substituent effects on vascular 5HT2 receptor activity” (J Med Chem, 1990)

Target: Serotonin 2 (5-HT2) receptor (Rattus norvegicus) (UniProt P30994+P08909+P14842)
Experiment: Antagonistic activity against (5-hydroxytryptamine 2 receptor) serotonin-induced contractions in the rat jugular vein
Format: functional
Summary of the method: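 Isolated jugular vein segments mounted on two L-shaped needles, one tied to a transducer, in organ baths with 10 mL modified Krebs bicarbonate solution; 1-2 h equilibration. Control cumulative serotonin contraction curves were recorded, then the antagonist was incubated 1 h and the curves repeated, one antagonist concentration per tissue. K_B = [B]/(dose ratio − 1), using serotonin ED50 ratios; reported as −log K_B.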

Sequence of Serotonin 2 (5-HT2) receptor (Rattus norvegicus) (P08909 whole entry, looked up): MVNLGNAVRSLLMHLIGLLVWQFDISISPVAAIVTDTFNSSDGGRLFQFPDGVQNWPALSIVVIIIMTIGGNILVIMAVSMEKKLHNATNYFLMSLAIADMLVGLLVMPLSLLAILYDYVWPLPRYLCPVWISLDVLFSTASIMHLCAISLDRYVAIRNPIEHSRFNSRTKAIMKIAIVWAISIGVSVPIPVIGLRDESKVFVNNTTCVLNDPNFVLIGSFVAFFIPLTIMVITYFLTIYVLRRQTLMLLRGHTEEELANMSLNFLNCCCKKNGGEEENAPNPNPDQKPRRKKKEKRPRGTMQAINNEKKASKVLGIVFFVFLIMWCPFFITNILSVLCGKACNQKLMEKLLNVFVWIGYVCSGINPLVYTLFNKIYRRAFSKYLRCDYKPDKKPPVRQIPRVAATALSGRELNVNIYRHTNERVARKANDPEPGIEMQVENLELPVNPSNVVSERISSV
Sequence of Serotonin 2 (5-HT2) receptor (Rattus norvegicus) (P14842 whole entry, looked up): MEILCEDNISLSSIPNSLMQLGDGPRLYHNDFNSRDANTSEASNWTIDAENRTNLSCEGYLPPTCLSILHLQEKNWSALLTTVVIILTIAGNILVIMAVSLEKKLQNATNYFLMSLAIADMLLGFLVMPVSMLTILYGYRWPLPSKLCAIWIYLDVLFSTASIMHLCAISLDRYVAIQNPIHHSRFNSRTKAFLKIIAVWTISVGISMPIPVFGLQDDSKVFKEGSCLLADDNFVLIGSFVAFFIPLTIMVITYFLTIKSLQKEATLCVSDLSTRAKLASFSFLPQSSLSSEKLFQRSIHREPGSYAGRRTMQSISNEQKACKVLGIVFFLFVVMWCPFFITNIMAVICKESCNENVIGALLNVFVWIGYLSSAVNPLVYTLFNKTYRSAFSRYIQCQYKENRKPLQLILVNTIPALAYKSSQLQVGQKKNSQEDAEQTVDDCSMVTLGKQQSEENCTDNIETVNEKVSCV
Sequence of Serotonin 2 (5-HT2) receptor (Rattus norvegicus) (P30994 whole entry, looked up): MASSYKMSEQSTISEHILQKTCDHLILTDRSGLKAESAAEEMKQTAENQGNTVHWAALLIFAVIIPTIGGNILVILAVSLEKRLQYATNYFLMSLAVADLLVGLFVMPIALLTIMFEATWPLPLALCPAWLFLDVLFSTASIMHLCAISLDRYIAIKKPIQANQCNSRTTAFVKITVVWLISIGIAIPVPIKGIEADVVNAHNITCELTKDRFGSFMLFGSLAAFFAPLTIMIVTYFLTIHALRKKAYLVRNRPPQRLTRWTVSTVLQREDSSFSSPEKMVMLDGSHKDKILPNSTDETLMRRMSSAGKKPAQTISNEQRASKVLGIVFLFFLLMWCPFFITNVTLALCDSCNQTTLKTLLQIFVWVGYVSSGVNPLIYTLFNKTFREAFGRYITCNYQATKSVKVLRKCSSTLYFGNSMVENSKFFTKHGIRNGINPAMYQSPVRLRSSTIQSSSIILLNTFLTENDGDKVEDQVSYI

SMILES | -Log KB
CC(C)n1cc2c3c(cccc31)[C@H]1C[C@@H](c3nnnn3C3CCCCC3)CN(C)[C@@H]1C2 | < 8
CN1C[C@H](c2nnnn2C2CCCCC2)C[C@@H]2c3cccc4c3c(cn4C)C[C@H]21 | < 7
COC1CCC(C(=O)N[C@@H]2C[C@@H]3c4cccc5c4c(cn5C)C[C@H]3N(C)C2)CC1 (stereo partly specified) | 8.71
COC1CCC(C(=O)N[C@@H]2C[C@@H]3c4cccc5c4c(cn5C(C)C)C[C@H]3N(C)C2)CC1 (stereo partly specified) | 9.64
CN1C[C@H](C(=O)NC2CCCCC2)C[C@@H]2c3cccc4c3c(cn4Cc3ccccc3)C[C@H]21 | < 7
CC(C)n1cc2c3c(cccc31)[C@H]1C[C@@H](C(N)=O)CN(C)[C@@H]1C2 | 8.7
CN1C[C@H](c2nnnn2C2CCCCC2)C[C@@H]2c3cccc4[nH]cc(c34)C[C@H]21 | < 6.52
CCn1cc2c3c(cccc31)[C@H]1C[C@@H](NC(=O)C3CCC(OC)CC3)CN(C)[C@@H]1C2 (stereo partly specified) | 9.43
CC(C)Cn1cc2c3c(cccc31)[C@H]1C[C@@H](C(=O)NC3CCCC3)CN(C)[C@@H]1C2 | < 7
CCCCCCCCn1cc2c3c(cccc31)[C@H]1C[C@@H](C(=O)NC3CCCCC3)CN(C)[C@@H]1C2 | < 7
C=CCn1cc2c3c(cccc31)[C@H]1C[C@@H](C(=O)NC3CCCCC3)CN(C)[C@@H]1C2 | 8.15
CN1C[C@H](C(=O)NC2CCCCC2)C[C@@H]2c3cccc4c3c(cn4C)C[C@H]21 | 9.7
CN1C[C@H](C(=O)NC2CCCCC2)C[C@@H]2c3cccc4[nH]cc(c34)C[C@H]21 | 9.24
CN1C[C@H](C(=O)NC2CCCC2)C[C@@H]2c3cccc4[nH]cc(c34)C[C@H]21 | 8.87
CN1C[C@H](C(=O)NC2CCCC2)C[C@@H]2c3cccc4c3c(cn4C)C[C@H]21 | 9.23
CCC(CC)n1cc2c3c(cccc31)[C@H]1C[C@@H](C(=O)NC3CCCC3)CN(C)[C@@H]1C2 | 7.3

SMILES | -Log KB
CCC(CC)n1cc2c3c(cccc31)[C@H]1C[C@@H](C(=O)NC3CCCCC3)CN(C)[C@@H]1C2 | 7.8
CCCCn1cc2c3c(cccc31)[C@H]1C[C@@H](C(=O)NC3CCCCC3)CN(C)[C@@H]1C2 | 7.5
CN1C[C@H](C(=O)NC2CCCCC2)C[C@@H]2c3cccc4c3c(cn4C3CCCC3)C[C@H]21 | < 7
CN1C[C@H](C(N)=O)C[C@@H]2c3cccc4c3c(cn4C)C[C@H]21 | 7.81
CC(C)n1cc2c3c(cccc31)[C@H]1C[C@@H](C(=O)NC3CCCC3)CN(C)[C@@H]1C2 | 10.3
CCn1cc2c3c(cccc31)[C@H]1C[C@@H](C(=O)NC3CCCCC3)CN(C)[C@@H]1C2 | 9.25
CCn1cc2c3c(cccc31)[C@H]1C[C@@H](C(=O)NC3CCCC3)CN(C)[C@@H]1C2 | 9.8
CC(C)Cn1cc2c3c(cccc31)[C@H]1C[C@@H](C(=O)NC3CCCCC3)CN(C)[C@@H]1C2 | < 7
CN1C[C@H](CC(=O)NC2CCCCC2)C[C@@H]2c3cccc4[nH]cc(c34)C[C@H]21 | 8.05
CN1C[C@H](C(N)=O)C[C@@H]2c3cccc4[nH]cc(c34)C[C@H]21 | 7
CCn1cc2c3c(cccc31)[C@H]1C[C@@H](C(N)=O)CN(C)[C@@H]1C2 | 8.44
CCCn1cc2c3c(cccc31)[C@H]1C[C@@H](C(=O)NC3CCCCC3)CN(C)[C@@H]1C2 | 8
CN1C[C@H](CC(=O)NC2CCCCC2)C[C@@H]2c3cccc4c3c(cn4C)C[C@H]21 | 8.97
CC(C)n1cc2c3c(cccc31)[C@H]1C[C@@H](CC(=O)NC3CCCCC3)CN(C)[C@@H]1C2 | 8.88
CC(C)n1cc2c3c(cccc31)[C@H]1C[C@@H](C(=O)NC3CCCCC3)CN(C)[C@@H]1C2 | 9.67
